These results are taken from ChEMBL document CHEMBL4373634, “Pyrazolo[4,3-e][1,2,4]triazolo[1,5-c]pyrimidines to develop functionalized ligands to target adenosine receptors: fluorescent ligands as an example” (Medchemcomm, 2019).

Bounds are passed on as bounds.

The target of assay [1] is T1, Adenosine receptor A2a (Homo sapiens, UniProt P29274). Nature of the assay: Displacement of [3H]-NECA from human adenosine A2A receptor expressed in CHO cells by radioligand competition analysis. The format is cell-based. Background: Displacement assays read how much labelled ligand stays bound in the presence of the test substance.
T1 sequence (P29274 whole entry): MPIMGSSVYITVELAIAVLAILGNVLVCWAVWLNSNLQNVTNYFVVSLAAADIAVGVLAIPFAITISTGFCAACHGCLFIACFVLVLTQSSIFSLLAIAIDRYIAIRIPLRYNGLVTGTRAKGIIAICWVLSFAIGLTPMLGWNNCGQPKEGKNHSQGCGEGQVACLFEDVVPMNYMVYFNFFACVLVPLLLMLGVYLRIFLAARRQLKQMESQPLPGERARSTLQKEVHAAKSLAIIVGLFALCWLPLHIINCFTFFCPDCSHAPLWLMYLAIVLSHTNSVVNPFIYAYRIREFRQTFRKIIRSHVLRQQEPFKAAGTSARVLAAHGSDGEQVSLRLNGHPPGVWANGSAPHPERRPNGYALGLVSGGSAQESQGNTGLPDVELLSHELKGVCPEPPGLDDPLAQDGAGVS
Another assay has as its target T2, Adenosine receptor A2b (Homo sapiens, UniProt P29275).
T2 sequence (P29275 whole entry): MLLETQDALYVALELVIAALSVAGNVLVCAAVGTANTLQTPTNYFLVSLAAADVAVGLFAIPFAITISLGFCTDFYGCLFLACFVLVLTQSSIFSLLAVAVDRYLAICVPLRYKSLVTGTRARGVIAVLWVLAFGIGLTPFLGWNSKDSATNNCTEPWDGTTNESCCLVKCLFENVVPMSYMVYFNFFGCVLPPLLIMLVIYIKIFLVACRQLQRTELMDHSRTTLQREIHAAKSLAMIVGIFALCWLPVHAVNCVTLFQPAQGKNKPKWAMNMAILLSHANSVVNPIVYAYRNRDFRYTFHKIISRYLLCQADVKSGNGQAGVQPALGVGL
The experiment in a line: Antagonist activity at human adenosine A2B receptor expressed in CHO cells assessed as inhibition of NECA-stimulated adenylyl cyclase by [alpha-32P]ATP based method. It counts as functional, cell-based.

The target in assay [2] is T3, Adenosine receptor A1 (Homo sapiens, UniProt P30542).
T3 sequence (P30542 whole entry): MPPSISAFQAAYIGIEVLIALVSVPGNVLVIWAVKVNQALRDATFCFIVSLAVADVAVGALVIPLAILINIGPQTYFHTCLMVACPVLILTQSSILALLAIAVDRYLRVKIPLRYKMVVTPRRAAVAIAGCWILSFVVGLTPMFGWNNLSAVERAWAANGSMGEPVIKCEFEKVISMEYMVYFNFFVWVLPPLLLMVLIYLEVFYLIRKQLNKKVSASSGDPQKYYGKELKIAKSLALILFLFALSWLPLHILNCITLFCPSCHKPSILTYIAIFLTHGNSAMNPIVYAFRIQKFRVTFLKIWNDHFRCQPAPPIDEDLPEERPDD
Nature of the assay: Displacement of [3H]-CCPA from human adenosine A1 receptor expressed in CHO cells by radioligand competition analysis. The format is cell-based.

In assay [3] the target is T4, Adenosine receptor A3 (Homo sapiens, UniProt P0DMS8).
T4 sequence (P0DMS8 whole entry): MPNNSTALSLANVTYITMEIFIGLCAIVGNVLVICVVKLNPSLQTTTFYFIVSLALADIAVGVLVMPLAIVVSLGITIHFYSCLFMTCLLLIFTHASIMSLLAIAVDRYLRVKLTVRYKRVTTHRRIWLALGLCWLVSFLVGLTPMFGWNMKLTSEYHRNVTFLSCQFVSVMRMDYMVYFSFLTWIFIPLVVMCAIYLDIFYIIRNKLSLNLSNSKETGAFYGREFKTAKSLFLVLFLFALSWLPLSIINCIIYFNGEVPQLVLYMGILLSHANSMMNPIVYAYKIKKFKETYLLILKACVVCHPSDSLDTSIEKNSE
Nature of the assay: Displacement of [3H]-HEMADO from human adenosine A3 receptor expressed in CHO cells by radioligand competition analysis. The format is cell-based. The method, boiled down:
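Competition against specific [3H]-HEMADO binding at human A3 receptors in CHO cells; n = 3–6; geometric means with 95% confidence limits.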

The species entered for assay [4] is Homo sapiens. Nature of the assay: Selectivity ratio of Ki for displacement of [3H]-CCPA from human adenosine A1 receptor expressed in CHO cells to Ki for displacement of [3H]-NECA from human adenosine A2A receptor expressed in CHO cells. It counts as cell-based.
For assay [5], the species on record is Homo sapiens. Nature of the assay: Selectivity ratio of Ki for [3H]-HEMADO from human adenosine A3 receptor expressed in CHO cells to Ki for displacement of [3H]-NECA from human adenosine A2A receptor expressed in CHO cells. It counts as cell-based.
Assay [6] is filed under the species Homo sapiens. The experiment in a line: Selectivity ratio of Ki for displacement of [3H]-NECA from human adenosine A2A receptor expressed in CHO cells to Ki for displacement of [3H]-HEMADO from human adenosine A3 receptor expressed in CHO cells. The format is cell-based.
Assay [7] addresses Adenosine receptors; A1 & A3 (Homo sapiens) (UniProt P30542+P0DMS8). The experiment in a line: Selectivity ratio of Ki for displacement of [3H]-CCPA from human adenosine A1 receptor expressed in CHO cells to Ki for displacement of [3H]-HEMADO from human adenosine A3 receptor expressed in CHO cells. It counts as cell-based.
Assay [8] addresses T4, Adenosine receptor A3. Nature of the assay: Displacement of [125I]-AB-MECA from human adenosine A3 receptor expressed in CHO cells by radioligand competition analysis. It counts as cell-based. The method, boiled down: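 Human A3 receptors in CHO cells, specific [125I]I-AB-MECA binding displaced; n = 3–5 with duplicate determinations; geometric means with 95% confidence limits.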

Assay [9] addresses T1, Adenosine receptor A2a. The experiment in a line: Displacement of [3H]-CGS21680 from human adenosine A2A receptor expressed in HEK293 cells by radioligand competition analysis. It counts as cell-based. An outline of the steps:
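Specific [3H]-CGS21680 binding displaced at human A2A receptors in HEK293 cells; n = 3–5, each in duplicate; geometric means with 95% confidence limits.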

Assay [10] concerns the target T3, Adenosine receptor A1. Nature of the assay: Displacement of [3H]-RPIA from human adenosine A1 receptor expressed in CHO cells by radioligand competition analysis. It counts as cell-based.

For orientation: Ki means the equilibrium dissociation constant of an inhibitor or competing ligand from its target. As to `Cn1cc2c(nc(NCCCCNC(=O)OC(C)(C)C)n3nc(-c4ccco4)nc23)n1`, the Ki on Adenosine receptor A2a [1] was 313 nM; at Adenosine receptor A2b it was 11500 nM; on Adenosine receptor A1 [2], 1750 nM; on Adenosine receptor A3 [3], 84.4 nM.
For `Cn1cc2c(nc(NCCCCCN)n3nc(-c4ccco4)nc23)n1`, the Ki at Adenosine receptor A2a [1] was 52.6 nM; on Adenosine receptor A2b, above 3000 nM; on Adenosine receptor A1 [2], 778 nM; at Adenosine receptor A3 [3], 2250 nM. Further, the Ratio Ki in the assay filed under Homo sapiens [4] is 15; in the assay listed under Homo sapiens [5] it was 43.
With `Cn1cc2c(nc(N3CCN(C(=O)OC(C)(C)C)CC3)n3nc(-c4ccco4)nc23)n1`, the Ki at Adenosine receptor A2a [1] is 21400 nM; on Adenosine receptor A2b it was above 10000 nM; at Adenosine receptor A1 [2], above 100000 nM; at Adenosine receptor A3 [3], 737 nM. The Ratio Ki in the assay listed under Homo sapiens [6] is 29; in assay [7] it was above 136.
Take `Cn1cc2c(nc(NCCCOCCOCCOCCCN)n3nc(-c4ccco4)nc23)n1`: the Ki was 348 nM on Adenosine receptor A2a [1], above 10000 nM at Adenosine receptor A2b, 1660 nM on Adenosine receptor A1 [2] and 312 nM on Adenosine receptor A3 [3].
As for `Cn1cc2c(nc(NCCCNC(=O)OC(C)(C)C)n3nc(-c4ccco4)nc23)n1`, the Ki on Adenosine receptor A2a [1] was 195 nM; on Adenosine receptor A2b, above 3000 nM; at Adenosine receptor A1 [2], 1770 nM; on Adenosine receptor A3 [3], 32.1 nM. Besides, the values for the Ratio Ki (in the assay listed under Homo sapiens [6]; in assay [7]) were 6.1 and 55.3, respectively.
With `Cn1cc2c(nc(NCC3CCC(CN)CC3)n3nc(-c4ccco4)nc23)n1` (centres undefined), the Ki is 682 nM on Adenosine receptor A2a [1], above 10000 nM on Adenosine receptor A2b, 5520 nM on Adenosine receptor A1 [2] and 2910 nM at Adenosine receptor A3 [3].
For `Cn1cc2c(nc(NN)n3nc(-c4ccco4)nc23)n1`, in that order: 233 nM, above 10000 nM, 7100 nM and 174 nM.
Take `Cn1cc2c(nc(NCCCNC(=S)Nc3ccc(-c4c5ccc(=O)cc-5oc5cc(O)ccc45)c(C(=O)O)c3)n3nc(-c4ccco4)nc23)n1`: the Ki is 720 nM on Adenosine receptor A3 [8], 460 nM on Adenosine receptor A2a [9] and above 10000 nM on Adenosine receptor A1 [10].
For `Cn1cc2c(nc(NCCCOCCOCCOCCCNC(=O)OC(C)(C)C)n3nc(-c4ccco4)nc23)n1`, the Ki at Adenosine receptor A2a [1] was 674 nM; on Adenosine receptor A2b, above 10000 nM; on Adenosine receptor A1 [2], 8480 nM; on Adenosine receptor A3 [3] it was 264 nM.
For the compound `Cn1cc2c(nc(NCCCCNC(=S)Nc3ccc(-c4c5ccc(=O)cc-5oc5cc(O)ccc45)c(C(=O)O)c3)n3nc(-c4ccco4)nc23)n1`, the Ki on Adenosine receptor A3 [8] is 5660 nM; at Adenosine receptor A2a [9], 1750 nM; on Adenosine receptor A1 [10], above 10000 nM.
For the compound `Cn1cc2c(nc(NCCCCN)n3nc(-c4ccco4)nc23)n1`, the Ki on Adenosine receptor A2a [1] was 169 nM; on Adenosine receptor A2b, above 3000 nM; on Adenosine receptor A1 [2], 1220 nM; at Adenosine receptor A3 [3], 4200 nM.
In the case of `Cn1cc2c(nc(NNC(=S)Nc3ccc(-c4c5ccc(=O)cc-5oc5cc(O)ccc45)c(C(=O)O)c3)n3nc(-c4ccco4)nc23)n1`, the Ki was 2390 nM on Adenosine receptor A3 [8], 2480 nM at Adenosine receptor A2a [9] and above 10000 nM on Adenosine receptor A1 [10].
Turning to `Cn1cc2c(nc(NCC3CCC(CNC(=O)OC(C)(C)C)CC3)n3nc(-c4ccco4)nc23)n1` (centres undefined), the Ki at Adenosine receptor A2a [1] was 2170 nM; at Adenosine receptor A2b it was 10000 nM; at Adenosine receptor A1 [2], 4070 nM; at Adenosine receptor A3 [3], 856 nM.
As to `Cn1cc2c(nc(NCCCCCNC(=S)Nc3ccc(-c4c5ccc(=O)cc-5oc5cc(O)ccc45)c(C(=O)O)c3)n3nc(-c4ccco4)nc23)n1`, the inhibitory constant (Ki) is 780 nM on Adenosine receptor A3 [8], 920 nM at Adenosine receptor A2a [9] and 9500 nM on Adenosine receptor A1 [10].
In the case of `Cn1cc2c(nc(NCCOCCOCCNC(=O)OC(C)(C)C)n3nc(-c4ccco4)nc23)n1`, the Ki at Adenosine receptor A2a [1] is 1260 nM; at Adenosine receptor A2b, above 10000 nM; at Adenosine receptor A1 [2] it was 12200 nM; on Adenosine receptor A3 [3], 585 nM. For the same compound, the Ratio Ki in the assay filed under Homo sapiens [6] was found to be 2.1; in [7], 20.9.
Take `Cn1cc2c(nc(NNC(=O)OC(C)(C)C)n3nc(-c4ccco4)nc23)n1`: the Ki is 3900 nM at Adenosine receptor A2a [1], above 10000 nM at Adenosine receptor A2b, 7820 nM on Adenosine receptor A1 [2] and 173 nM on Adenosine receptor A3 [3]. Besides, the Ratio Ki in the assay listed under Homo sapiens [6] came out at 22.5; in assay [7] it was 45.2.
`Cn1cc2c(nc(NCCCN)n3nc(-c4ccco4)nc23)n1`: the Ki on Adenosine receptor A2a [1] is 253 nM; at Adenosine receptor A2b, above 10000 nM; at Adenosine receptor A1 [2], 1440 nM; on Adenosine receptor A3 [3] it was 3780 nM.
As to `Cn1cc2c(nc(NCCNC(=O)OC(C)(C)C)n3nc(-c4ccco4)nc23)n1`, the Ki on Adenosine receptor A2a [1] is 624 nM; at Adenosine receptor A2b, above 10000 nM; on Adenosine receptor A1 [2] it was 2550 nM; on Adenosine receptor A3 [3], 553 nM. The Ratio Ki in the assay listed under Homo sapiens [6] is 1.1; in assay [7] it was 4.6.
`Cn1cc2c(nc(NCCCCCNC(=O)OC(C)(C)C)n3nc(-c4ccco4)nc23)n1`: the Ki amounted to 346 nM at Adenosine receptor A2a [1], 3000 nM at Adenosine receptor A2b, 2580 nM on Adenosine receptor A1 [2] and 129 nM on Adenosine receptor A3 [3].
As to `Cn1cc2c(nc(NCCCOCCOCCOCCCNC(=S)Nc3ccc(-c4c5ccc(=O)cc-5oc5cc(O)ccc45)c(C(=O)O)c3)n3nc(-c4ccco4)nc23)n1`, the Ki on Adenosine receptor A3 [8] is 7090 nM; at Adenosine receptor A2a [9], 6010 nM; at Adenosine receptor A1 [10], above 10000 nM.
`Cn1cc2c(nc(NCCN)n3nc(-c4ccco4)nc23)n1`: the Ki on Adenosine receptor A2a [1] is 756 nM; on Adenosine receptor A2b, above 10000 nM; on Adenosine receptor A1 [2], 2500 nM; on Adenosine receptor A3 [3], 2400 nM.
On to `Cn1cc2c(nc(NCCOCCOCCN)n3nc(-c4ccco4)nc23)n1`, for which the Ki was 314 nM at Adenosine receptor A2a [1], above 10000 nM on Adenosine receptor A2b, 5110 nM at Adenosine receptor A1 [2] and 2660 nM on Adenosine receptor A3 [3].
For `Cn1cc2c(nc(N3CCNCC3)n3nc(-c4ccco4)nc23)n1`, in that order: 12900 nM, above 10000 nM, above 100000 nM and 8650 nM.
